Test results as given in ChEMBL document CHEMBL1138063, “Imidazole-dioxolane compounds as isozyme-selective heme oxygenase inhibitors” (J Med Chem, 2006).

Legend:
[1] = Inhibition of rat liver CYP3A1/3A2; format: ADME, tissue-based
Outline: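 CYP3A1/3A2 in rat liver microsomes, measured as erythromycin N-demethylase activity by spectrophotometric formaldehyde determination. Remaining activity was taken as % of control across inhibitor concentrations. IC50 came from a sigmoidal nonlinear regression, with two or three replicate curves.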

[2] = target: Nitric oxide synthase 1 (Rattus norvegicus, UniProt P29476); assay: Inhibition of rat brain nNOS
Chain of Nitric oxide synthase 1 (P29476 whole entry): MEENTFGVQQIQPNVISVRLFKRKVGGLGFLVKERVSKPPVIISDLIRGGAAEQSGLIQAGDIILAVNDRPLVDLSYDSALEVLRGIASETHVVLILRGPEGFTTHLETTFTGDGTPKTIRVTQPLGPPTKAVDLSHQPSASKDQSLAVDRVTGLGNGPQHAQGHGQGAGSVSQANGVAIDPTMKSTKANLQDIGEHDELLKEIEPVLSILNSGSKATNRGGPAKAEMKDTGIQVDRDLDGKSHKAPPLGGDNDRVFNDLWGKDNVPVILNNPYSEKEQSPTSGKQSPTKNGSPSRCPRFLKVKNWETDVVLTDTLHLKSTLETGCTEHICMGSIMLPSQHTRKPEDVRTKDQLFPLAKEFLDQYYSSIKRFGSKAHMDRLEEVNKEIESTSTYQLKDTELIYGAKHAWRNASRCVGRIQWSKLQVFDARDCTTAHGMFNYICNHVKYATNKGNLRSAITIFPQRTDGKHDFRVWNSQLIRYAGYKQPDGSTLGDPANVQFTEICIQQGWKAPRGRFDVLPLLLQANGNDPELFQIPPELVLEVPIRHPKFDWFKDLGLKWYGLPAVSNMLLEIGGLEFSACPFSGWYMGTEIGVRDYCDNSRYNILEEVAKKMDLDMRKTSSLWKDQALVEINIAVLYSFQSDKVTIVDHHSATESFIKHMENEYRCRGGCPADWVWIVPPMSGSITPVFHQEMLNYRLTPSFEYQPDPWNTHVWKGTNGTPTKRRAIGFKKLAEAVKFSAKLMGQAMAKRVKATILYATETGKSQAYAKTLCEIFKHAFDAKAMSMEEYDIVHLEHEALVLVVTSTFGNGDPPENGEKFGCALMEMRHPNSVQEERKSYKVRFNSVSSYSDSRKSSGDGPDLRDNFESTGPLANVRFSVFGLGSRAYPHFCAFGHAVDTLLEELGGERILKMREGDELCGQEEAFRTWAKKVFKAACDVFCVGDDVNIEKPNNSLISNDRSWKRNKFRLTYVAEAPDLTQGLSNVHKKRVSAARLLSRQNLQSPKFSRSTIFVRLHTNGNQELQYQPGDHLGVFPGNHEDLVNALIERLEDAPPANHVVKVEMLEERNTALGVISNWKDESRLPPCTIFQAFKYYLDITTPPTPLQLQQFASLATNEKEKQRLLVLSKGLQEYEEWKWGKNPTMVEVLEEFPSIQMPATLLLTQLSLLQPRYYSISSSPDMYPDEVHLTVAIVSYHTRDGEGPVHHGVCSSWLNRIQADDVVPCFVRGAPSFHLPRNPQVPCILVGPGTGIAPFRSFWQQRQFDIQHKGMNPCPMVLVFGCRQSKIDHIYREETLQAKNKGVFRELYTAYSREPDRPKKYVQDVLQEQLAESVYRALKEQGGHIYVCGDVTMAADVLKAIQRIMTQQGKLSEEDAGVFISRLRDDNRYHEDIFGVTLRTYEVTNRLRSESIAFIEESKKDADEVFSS
Outline: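 nNOS in rat brain cytosolic fraction, read as conversion of 14C-L-arginine to 14C-L-citrulline. Activity at several inhibitor concentrations was expressed as % of the uninhibited control. IC50 came from a nonlinear sigmoidal dose–response fit, with two or three replicate curves per compound.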

[3] = target: Cytochrome P450 2E1 (Rattus norvegicus, UniProt P05182); assay: Inhibition of rat liver CYP2E1; format: ADME, tissue-based
Chain of Cytochrome P450 2E1 (P05182 whole entry): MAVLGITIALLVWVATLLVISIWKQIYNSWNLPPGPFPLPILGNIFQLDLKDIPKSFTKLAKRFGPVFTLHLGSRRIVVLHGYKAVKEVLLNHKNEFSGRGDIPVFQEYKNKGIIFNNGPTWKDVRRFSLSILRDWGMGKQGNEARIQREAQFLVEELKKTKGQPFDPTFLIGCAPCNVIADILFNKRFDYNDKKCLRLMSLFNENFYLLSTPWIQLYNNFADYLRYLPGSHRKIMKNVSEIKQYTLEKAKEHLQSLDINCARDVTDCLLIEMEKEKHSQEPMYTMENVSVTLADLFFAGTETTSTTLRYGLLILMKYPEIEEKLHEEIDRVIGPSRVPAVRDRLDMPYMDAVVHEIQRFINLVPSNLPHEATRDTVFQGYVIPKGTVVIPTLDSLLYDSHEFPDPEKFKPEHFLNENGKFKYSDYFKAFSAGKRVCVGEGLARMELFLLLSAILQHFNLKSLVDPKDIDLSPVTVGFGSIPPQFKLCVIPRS
Outline: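 Rat liver microsomal CYP2E1 activity was read as p-nitrophenol hydroxylation, by spectrophotometric measurement of 4-nitrocatechol. Activity at several inhibitor concentrations (HCl salts) was expressed as percent of control. IC50 came from a nonlinear sigmoidal dose-response fit of each of two or three replicate curves.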

[4] = target: T1, Heme oxygenase 2 (Rattus norvegicus, UniProt P23711); assay: Inhibition of Sprague-Dawley rat brain HO2
T1 sequence (P23711 whole entry): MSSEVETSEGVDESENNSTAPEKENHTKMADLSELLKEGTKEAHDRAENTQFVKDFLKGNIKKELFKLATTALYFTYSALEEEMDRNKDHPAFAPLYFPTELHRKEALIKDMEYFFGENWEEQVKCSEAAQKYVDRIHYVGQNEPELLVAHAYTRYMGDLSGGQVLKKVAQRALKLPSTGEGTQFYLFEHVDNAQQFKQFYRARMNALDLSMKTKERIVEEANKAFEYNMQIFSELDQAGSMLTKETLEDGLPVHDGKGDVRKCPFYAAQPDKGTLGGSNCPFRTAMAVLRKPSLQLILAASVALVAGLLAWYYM
Outline: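 HO-2 source: Sprague-Dawley rat brain microsomes prepared by differential centrifugation. Compound (HCl salt) at 0.1–100 µM final was preincubated 10 min at 37 °C with 50 µM methemalbumin and 1 mg/mL protein in 100 mM phosphate pH 7.4. NADPH (1 mM final) was added and the mix incubated 15 min at 37 °C, then frozen on dry ice. CO was measured by GC, minus no-NADPH blanks. IC50 from sigmoidal fits, 2–3 replicate curves.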

[5] = target: Soluble guanylate cyclase (Rattus norvegicus); assay: Inhibition of rat lung sGC
[6] = target: T2, Heme oxygenase 1 (Homo sapiens, UniProt P09601); assay: Inhibition of human spleen HO1
T2 sequence (P09601 whole entry): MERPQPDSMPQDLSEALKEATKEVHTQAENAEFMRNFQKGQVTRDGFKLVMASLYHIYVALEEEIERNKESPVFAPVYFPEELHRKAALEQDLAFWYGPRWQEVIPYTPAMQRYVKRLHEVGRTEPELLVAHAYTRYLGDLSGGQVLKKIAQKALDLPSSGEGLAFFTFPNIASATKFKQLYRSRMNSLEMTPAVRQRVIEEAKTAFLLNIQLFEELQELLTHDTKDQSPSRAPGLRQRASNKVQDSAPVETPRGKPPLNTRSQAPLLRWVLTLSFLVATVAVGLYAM
Outline: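 HO-1 in human spleen microsomes. Heme was given as 50 µM methemalbumin in 100 mM phosphate buffer (pH 7.4) with 1 mg/mL protein. Inhibitor (0.1–100 µM final) was preincubated 10 min at 37 °C, then 1 mM NADPH was added for 15 min at 37 °C. Blanks lacking NADPH were subtracted. Reactions were stopped on dry ice and CO was measured by GC. IC50 came from sigmoidal fits of % control, from 2–3 replicate curves.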

[7] = target: T1, Heme oxygenase 2; assay: Inhibition of rat liver HO2
Outline: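 HO-2 source: rat liver microsomes. Heme was presented as methemalbumin (50 µM) with 1 mg/mL protein in 100 mM phosphate pH 7.4. Compound (HCl salt) was preincubated 10 min at 37 °C, then NADPH (1 mM final) was added for 15 min at 37 °C. CO was measured by GC, minus no-NADPH blanks. IC50 from sigmoidal fits of replicate curves.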

| Compound | IC50 [1] [µM] | IC50 [2] [µM] | IC50 [3] [µM] | IC50 [4] [µM] | IC50 [5] [µM] | IC50 [6] [µM] | IC50 [7] [µM] |
| --- | --- | --- | --- | --- | --- | --- | --- |
| Clc1ccc(CCC2(Cn3ccnc3)SCCS2)cc1 | 5.9 | 34 | – | – | – | – | – |
| C[C@H]1CO[C@@](CCc2ccc(Cl)cc2)(Cn2ccnc2)O1 | 8 | 773 | 6 | – | – | – | – |
| C[C@H]1CO[C@](CCc2ccc(Cl)cc2)(Cn2ccnc2)O1 | 10 | > 500 | 20 | > 100 | – | – | – |
| C[C@@H]1CO[C@](CCc2ccc(Cl)cc2)(Cn2ccnc2)O1 | 7 | > 500 | 30 | > 100 | – | – | – |
| Clc1ccc(CCC2(Cn3ccnc3)OCCO2)cc1 | – | 182 | 5 | > 100 | > 1000 | – | – |
| C[C@@H]1CO[C@@](CCc2ccc(Cl)cc2)(Cn2ccnc2)O1 | 3.2 | 362 | 3.6 | – | – | 1.5 | 532 |
